The nature of data set [1]: Competitive inhibition of recombinant bacterial His6-tagged TEV protease site linked NDM-1 (32 to […] residues) expressed in Escherichia coli BL21 (DE3). On the set-up: species or system Bacteria.
Data set [2] is described as follows: Inhibition of recombinant bacterial NDM-1 by fluorogenic assay. On the set-up: species or system Bacteria.
For data set [3], the system named is Escherichia coli. Briefly: Synergistic antibacterial activity against Escherichia coli TG1 transformed with IncX3 plasmid expressing blaNDM-1 assessed as ratio of negative logarithm of fractional inhibitory concentration index to non-hydrogen atom in presence of meropenem incubated for overnight by CLSI protocol based assay. Type of data set: functional. Conditions: time 12 hrs. The essentials: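 In E. coli TG1 carrying the IncX3 blaNDM-1 plasmid, the FIC index was taken from overnight CLSI-based MICs of compound, meropenem and their 1:1 mass mixture, read by eye. Synergistic efficiency = −ln(FIC index) divided by the number of non-hydrogen atoms. At least triplicate assays.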

Data set [4] relates to Escherichia coli. Briefly: Synergistic antibacterial activity against Escherichia coli TG1 transformed with IncX3 plasmid expressing blaNDM-1 assessed as fractional inhibitory concentration index in presence of meropenem incubated for overnight by CLSI protocol based assay. Type of data set: functional. Conditions: time 12 hrs. The essentials: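 FIC index from MICs of compound alone, meropenem alone, and the 1:1 (mass) compound–meropenem combination, read by eye after overnight incubation in a CLSI-based assay. FIC index = MICcombo/MICcpd + MICcombo/MICMem. FIC index ≤0.5 counted as synergy. At least triplicate assays. Clinical NDM-1 isolates for 17-39; E. coli TG1 carrying the IncX3 blaNDM-1 plasmid for 15.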

Data set [5] is described as follows: Growth inhibition of Escherichia coli TG1 transformed with IncX3 plasmid expressing blaNDM-1 incubated for overnight by CLSI protocol based assay. Conditions: 12 h.
The test system of data set [6] is Escherichia coli. Briefly: Potentiation of meropenem-induced antibacterial activity against Escherichia coli TG1 transformed with IncX3 plasmid expressing blaNDM-1 assessed as bacterial growth inhibition by measuring meropenem MIC incubated for overnight by CLSI protocol based assay. The format is functional. Particulars: time 12 hrs.
Data set [7] is described as follows: Inhibition of bacterial VIM-1. Further details: species or system Bacteria.
Data set [8] in a line: Covalent inhibition of bacterial NDM-1. On the set-up: species or system Bacteria.

We go through ten compounds from ChEMBL document CHEMBL4673212, “Investigation of synergistic antimicrobial effects of the drug combinations of meropenem and 1,2-benzisoselenazol-3(2H)-one derivatives on carbapenem-resistant Enterobacteriaceae producing NDM-1” (Eur J Med Chem, 2018).

Each structure is given as a SMILES string. Converted amounts (≈) assume the structure as drawn.

As usually defined, the IC50 is the concentration needed to halve the response being measured. `O=C(O)[C@H]1CCCCN1C(=O)C(CS)Cc1ccccc1` (mixture of isomers): in data set [1], the IC50 came to 0.7 µM.

On to `NCCNCc1ccc(C(=O)N[C@H]2Cc3cccc(C(=O)O)c3O[B-]2(O)O)cc1`, for which the IC50 in data set [2] stood at 0.004 µM.

On to `O=c1c2ccccc2[se]n1-c1ccncc1`, for which, in data set [3], the Ratio is 0.018. Further, in data set [4], the “fractional inhibitory concentration index (FICI)” value worked out at 0.75. Besides, the values for the MIC entry in data set [5] and in data set [6] were “>= 128 ug ml-1” and 32 µg/mL, respectively.

With `O=c1c2ccccc2[se]n1Cc1cccc(-c2ccccc2)c1`, the Ratio in data set [3] amounted to 0.043. The “fractional inhibitory concentration index (FICI)” value in data set [4] stood at 0.375. For the same compound, the MIC result in data set [5] is “>= 128 ug ml-1”; in data set [6], 16 µg/mL.

With `O=C(O)Cn1[se]c2ccccc2c1=O`, the Ratio in data set [3] is given as 0.091. Further, in data set [4], the “fractional inhibitory concentration index (FICI)” value is 0.281. The MIC in data set [5] worked out at 8 µg/mL (≈ 31.2 µM); in data set [6], 2 µg/mL.

`CC(C)(C)OC(=O)NCCCn1[se]c2ccccc2c1=O`: in data set [3], the Ratio is recorded as 0.08. Besides, in data set [4], the “fractional inhibitory concentration index (FICI)” value is 0.188. For the same compound, the MIC result in data set [5] is “>= 128 ug ml-1”; in data set [6], 8 µg/mL.

Regarding `CCN(CC)CCn1[se]c2ccccc2c1=O`, in data set [3], the Ratio was 0.041. The “fractional inhibitory concentration index (FICI)” value in data set [4] was 0.5. In addition, the MIC was found to be 64 µg/mL (≈ 215 µM) in data set [5] and 16 µg/mL in data set [6].

Regarding `O=C(O)[C@@H]1SC[C@H]2CS[C@H](CS)N21`, 23 µM corresponded to half-maximal inhibition in data set [7] (IC50).

On to `CC(C)(C)CC(=O)NCCn1[se]c2ccccc2c1=O`, for which the Ratio in data set [3] turned out to be 0.084. Besides, the “fractional inhibitory concentration index (FICI)” value in data set [4] stood at 0.188. The MIC result in data set [5] is “>= 128 ug ml-1”; in data set [6], 8 µg/mL.

As for `N[C@@H](C(=O)N[C@@H]1C(=O)N2C(C(=O)O)=C(Cl)CS[C@H]12)c1ccccc1` [CEFACLOR ANHYDROUS], the Ki in data set [8] was determined as 2300 µM.
